Reference: ChEMBL document CHEMBL3826914, “Selective photodepletion of malignant T cells in extracorporeal photopheresis with selenorhodamine photosensitizers” (Bioorg Med Chem, 2016)
The source made the active and inactive calls. No cut-off for these calls is given here.

test system: not listed separately; assay: Drug extrusion in human CD4 positive cells assessed as change in mean fluorescence intensity at 5 x 10^-8 M preincubated for 20 mins followed by growth in photosensitizer-free media for 30 mins by flow cytometric analysis relative to control; assay type: cell-based; conditions: 0.5 h, 0.05 µM

SMILES | Activity
S=C(c1ccc(C2=c3cc4c5c(c3[Se]c3c2cc2c6c3CCCN6CCC2)CCC[N+]=5CCC4)s1)N1CCCCC1.[Cl-] | 36.1%

test system: not listed separately; assay: Drug extrusion in human CD3 positive cells assessed as change in mean fluorescence intensity at 5 x 10^-8 M preincubated for 20 mins followed by growth in photosensitizer-free media for 30 mins by flow cytometric analysis relative to control; assay type: cell-based; conditions: 0.5 h, 0.05 µM

SMILES | Activity
S=C(c1ccc(C2=c3cc4c5c(c3[Se]c3c2cc2c6c3CCCN6CCC2)CCC[N+]=5CCC4)s1)N1CCCCC1.[Cl-] | 33.1%

test system: not listed separately; assay: Drug uptake in SEB-stimulated human CD25 negative cells assessed as mean fluorescence intensity at 5 x 10^-8 M preincubated for 20 mins followed by growth in photosensitizer-free media for 30 mins by flow cytometric analysis relative to control; conditions: 0.5 h, 0.05 µM

SMILES | Flu intensity
S=C(c1ccc(C2=c3cc4c5c(c3[Se]c3c2cc2c6c3CCCN6CCC2)CCC[N+]=5CCC4)s1)N1CCCCC1.[Cl-] | 25500 a.u.

test system: not listed separately; assay: (§1) Phototoxicity human CD4 positive cells co-cultured with GFP expressing human HUT78 cells assessed as cell survival at 7.5 x 10^-8 M preincubated 20 mins in photosensitizer media followed by growth in photosensitizer-free media for 30 mins measured 18 hrs after exposure to 5 J/cm2 irradiation by FACS analysis; assay type: cell-based; conditions: read-out: Survival
Procedure, shortened: (§2)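 Non-stimulated PBMCs from healthy donors (Ficoll-separated) were mixed 5:1 with GFP-transfected, sorted (>98%) HUT-78 cells. Cells took up 7.5×10^-8 M photosensitizer for 20 min, then spent 30 min in dye-free medium. They were exposed to 5 J cm^-2 light (600 nm LED) with rotation at 180 rpm. Survival was gated by FACS (GFP, CD3, CD4, CD8) 18 h later versus non-irradiated controls. Triplicate; mean ± SEM.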

SMILES | viability at 18 h, 0.075 µM
S=C(c1ccc(C2=c3cc4c5c(c3[Se]c3c2cc2c6c3CCCN6CCC2)CCC[N+]=5CCC4)s1)N1CCCCC1.[Cl-] | 1.5%

test system: ABCB1; assay: Passive permeability in dog MDCK2-MDR1 cells expressing ABCB1 at 5 uM after 30 mins in presence of compound 15 by LC-MS/MS analysis; assay type: ADME, cell-based, Canis lupus familiaris, MDCK-II; conditions: MDCK-MDR1, with compound 15 (concentration not stated), read-out: permeability
Procedure, shortened: (§3)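 MDR1-transfected MDCKII cells (passage 16–42) were seeded at 50,000 cells cm^-2 on Transwell filters and used on day 6. Monolayers were rinsed in DPBS with 10^-2 M HEPES, pH 7.4, at 37 °C. They were preincubated 30 min in 4.3 mg/mL BSA/DPBSH with or without 5×10^-6 M P-gp inhibitor. 5 μM dye was added apically or basolaterally and samples taken after 1 h at 37 °C with nutation. Quantitation was by LC-MS/MS; P_passive is the mean of P_AB and P_BA under full inhibition. Mean ± SD.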

SMILES | Papp at 0.5 h, 5 µM
S=C(c1ccc(C2=c3cc4c5c(c3[Se]c3c2cc2c6c3CCCN6CCC2)CCC[N+]=5CCC4)s1)N1CCCCC1.[Cl-] | < 0.1 ×10⁻⁶ cm/s

test system: HuT78; assay: Phototoxicity against human HUT78 cells assessed as reduction in cell viability preincubated for 1 hr in dark before exposure to 1 J/cm2 irradiation after 48 hrs by MTT assay; assay type: functional, cell-based; conditions: not given
Procedure, shortened: (§4)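 HUT-78 cells in RPMI 1640 with 10% FBS, 1% HEPES and 1% penicillin-streptomycin were plated at 7.5×10^4 per well and grown 24 h. Dye was added to final 5×10^-8 to 5×10^-7 M, then 1 h in the dark. Plates were kept dark or irradiated with a 633 ± 2 nm dye laser at ~3.2 mW cm^-2 to 0.5, 1.0 or 2.0 J cm^-2. Medium was replaced, 48 h at 37 °C, then MTT read at 570 nm. Triplicate runs; EC50/LD50 by sigmoidal variable-slope fit.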

SMILES | Activity
S=C(c1ccc(C2=c3cc4c5c(c3[Se]c3c2cc2c6c3CCCN6CCC2)CCC[N+]=5CCC4)s1)N1CCCCC1.[Cl-] | Dose-dependent effect

same assay, conditions: HuT78, light or radiation study

SMILES | EC50
S=C(c1ccc(C2=c3cc4c5c(c3[Se]c3c2cc2c6c3CCCN6CCC2)CCC[N+]=5CCC4)s1)N1CCCCC1.[Cl-] | 35 nM

test system: HuT78; assay: Drug uptake in GFP expressing human HUT78 cells co-cultured with non-stimulated human PBMC cells assessed as change in mean fluorescence intensity at 7.5 x 10^-8 M after 20 mins followed by growth in photosensitizer-free media for 30 mins by flow cytometric analysis relative to control; assay type: cell-based; conditions: hut78, 0.5 h, 0.075 µM

SMILES | Activity
S=C(c1ccc(C2=c3cc4c5c(c3[Se]c3c2cc2c6c3CCCN6CCC2)CCC[N+]=5CCC4)s1)N1CCCCC1.[Cl-] | 28.1%

test system: not listed separately; assay: Drug extrusion in SEB-stimulated human CD25 positive cells assessed as change in mean fluorescence intensity at 5 x 10^-8 M preincubated for 20 mins followed by growth in photosensitizer-free media for 30 mins by flow cytometric analysis relative to control; conditions: 0.5 h, 0.05 µM

SMILES | Activity
S=C(c1ccc(C2=c3cc4c5c(c3[Se]c3c2cc2c6c3CCCN6CCC2)CCC[N+]=5CCC4)s1)N1CCCCC1.[Cl-] | 16.8%

test system: not listed separately; assay: Drug extrusion in SEB-stimulated human CD25 negative cells assessed as mean fluorescence intensity at 5 x 10^-8 M preincubated for 20 mins followed by growth in photosensitizer-free media for 30 mins by flow cytometric analysis relative to control; conditions: 0.5 h, 0.05 µM

SMILES | Flu intensity
S=C(c1ccc(C2=c3cc4c5c(c3[Se]c3c2cc2c6c3CCCN6CCC2)CCC[N+]=5CCC4)s1)N1CCCCC1.[Cl-] | 16600 a.u.

test system: not listed separately; assay: Drug extrusion in human CD8 positive cells assessed as change in mean fluorescence intensity at 5 x 10^-8 M preincubated for 20 mins followed by growth in photosensitizer-free media for 30 mins by flow cytometric analysis relative to control; assay type: cell-based; conditions: 0.5 h, 0.05 µM

SMILES | Activity
S=C(c1ccc(C2=c3cc4c5c(c3[Se]c3c2cc2c6c3CCCN6CCC2)CCC[N+]=5CCC4)s1)N1CCCCC1.[Cl-] | 59.2%

test system: not listed separately; assay: as §1, with “CD3” for “CD4”; assay type: cell-based; conditions: read-out: Survival; procedure, shortened: as §2

SMILES | viability at 18 h, 0.075 µM
S=C(c1ccc(C2=c3cc4c5c(c3[Se]c3c2cc2c6c3CCCN6CCC2)CCC[N+]=5CCC4)s1)N1CCCCC1.[Cl-] | 5.8%

test system: HuT78; conditions: human, hut78, 0.5 h, 0.075 µM

SMILES | Flu intensity
S=C(c1ccc(C2=c3cc4c5c(c3[Se]c3c2cc2c6c3CCCN6CCC2)CCC[N+]=5CCC4)s1)N1CCCCC1.[Cl-] | 81000 a.u.

test system: not listed separately; assay: Drug extrusion in SEB-stimulated human CD25 positive cells assessed as mean fluorescence intensity at 5 x 10^-8 M preincubated for 20 mins followed by growth in photosensitizer-free media for 30 mins by flow cytometric analysis relative to control; conditions: 0.5 h, 0.05 µM

SMILES | Flu intensity
S=C(c1ccc(C2=c3cc4c5c(c3[Se]c3c2cc2c6c3CCCN6CCC2)CCC[N+]=5CCC4)s1)N1CCCCC1.[Cl-] | 69000 a.u.

test system: ABCB1; assay: Permeability from basolateral to apical side in dog MDCK2-MDR1 cells expressing ABCB1 at 5 uM after 30 mins in absence of compound 15 by LC-MS/MS analysis; assay type: ADME, cell-based, Canis lupus familiaris, MDCK-II; conditions: MDCK-MDR1, read-out: permeability; procedure, shortened: as §3

SMILES | Papp B→A at 0.5 h, 5 µM
S=C(c1ccc(C2=c3cc4c5c(c3[Se]c3c2cc2c6c3CCCN6CCC2)CCC[N+]=5CCC4)s1)N1CCCCC1.[Cl-] | 1.8 ×10⁻⁶ cm/s

test system: ABCB1; assay: Permeability from apical to basolateral side in dog MDCK2-MDR1 cells expressing ABCB1 at 5 uM after 30 mins in absence of compound 15 by LC-MS/MS analysis; assay type: ADME, cell-based, Canis lupus familiaris, MDCK-II; conditions: MDCK-MDR1, read-out: permeability; procedure, shortened: as §3

SMILES | Papp A→B at 0.5 h, 5 µM
S=C(c1ccc(C2=c3cc4c5c(c3[Se]c3c2cc2c6c3CCCN6CCC2)CCC[N+]=5CCC4)s1)N1CCCCC1.[Cl-] | 0.03 ×10⁻⁶ cm/s

test system: not listed separately; assay: Drug uptake in human HUT78 cell mitochondria by MTG-based bright field microscopic analysis; assay type: ADME; conditions: not given
Procedure, shortened: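 HUT-78 cells (5×10^5 in 0.5 mL medium) were incubated 15 min with 2×10^-7 M dye together with 5×10^-7 M MitoTracker Green. They were centrifuged and analysed by ImageStream imaging flow cytometry, with MTG excited at 488 nm (480–560 nm channel) and dye excited at 561 nm (642–745 nm channel). Colocalisation was given as the bright detail similarity score, mean ± SD over cells.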

SMILES | Drug uptake
S=C(c1ccc(C2=c3cc4c5c(c3[Se]c3c2cc2c6c3CCCN6CCC2)CCC[N+]=5CCC4)s1)N1CCCCC1.[Cl-] | Active

test system: not listed separately; assay: Drug uptake in SEB-stimulated human CD25 positive cells assessed as mean fluorescence intensity at 5 x 10^-8 M preincubated for 20 mins followed by growth in photosensitizer-free media for 30 mins by flow cytometric analysis relative to control; conditions: 0.5 h, 0.05 µM

SMILES | Flu intensity
S=C(c1ccc(C2=c3cc4c5c(c3[Se]c3c2cc2c6c3CCCN6CCC2)CCC[N+]=5CCC4)s1)N1CCCCC1.[Cl-] | 83300 a.u.

test system: not listed separately; assay: Dark toxicity against human HUT78 cells assessed as reduction in cell viability preincubated for 1 hr in dark after 48 hrs by MTT assay; assay type: cell-based; conditions: read-out: LD50; procedure, shortened: as §4

SMILES | CC50 at 48 h
S=C(c1ccc(C2=c3cc4c5c(c3[Se]c3c2cc2c6c3CCCN6CCC2)CCC[N+]=5CCC4)s1)N1CCCCC1.[Cl-] | 1080 nM

test system: ABCB1; assay: Permeability from basolateral to apical side in dog MDCK2-MDR1 cells expressing ABCB1 at 5 uM after 30 mins in presence of compound 15 by LC-MS/MS analysis; assay type: ADME, cell-based, Canis lupus familiaris, MDCK-II; conditions: MDCK-MDR1, with compound 15 (concentration not stated), read-out: permeability; procedure, shortened: as §3

SMILES | Papp B→A at 0.5 h, 5 µM
S=C(c1ccc(C2=c3cc4c5c(c3[Se]c3c2cc2c6c3CCCN6CCC2)CCC[N+]=5CCC4)s1)N1CCCCC1.[Cl-] | 0.057 ×10⁻⁶ cm/s

test system: ABCB1; assay: Permeability from apical to basolateral side in dog MDCK2-MDR1 cells expressing ABCB1 at 5 uM after 30 mins in presence of compound 15 by LC-MS/MS analysis; assay type: ADME, cell-based, Canis lupus familiaris, MDCK-II; conditions: MDCK-MDR1, with compound 15 (concentration not stated), read-out: permeability; procedure, shortened: as §3

SMILES | Papp A→B at 0.5 h, 5 µM
S=C(c1ccc(C2=c3cc4c5c(c3[Se]c3c2cc2c6c3CCCN6CCC2)CCC[N+]=5CCC4)s1)N1CCCCC1.[Cl-] | 0.051 ×10⁻⁶ cm/s

test system: not listed separately; assay: Drug extrusion in SEB-stimulated human CD25 negative cells assessed as change in mean fluorescence intensity at 5 x 10^-8 M preincubated for 20 mins followed by growth in photosensitizer-free media for 30 mins by flow cytometric analysis relative to control; conditions: 0.5 h, 0.05 µM

SMILES | Activity
S=C(c1ccc(C2=c3cc4c5c(c3[Se]c3c2cc2c6c3CCCN6CCC2)CCC[N+]=5CCC4)s1)N1CCCCC1.[Cl-] | 35.2%

test system: HuT78; assay: as §1, with “in” for “human CD4 positive cells co-cultured with”, “HUT78 cells co-cultured with human PBMC” for “HUT78”; assay type: functional; conditions: HuT78, light or radiation study, read-out: Survival; procedure, shortened: as §2

SMILES | viability at 0.075 µM
S=C(c1ccc(C2=c3cc4c5c(c3[Se]c3c2cc2c6c3CCCN6CCC2)CCC[N+]=5CCC4)s1)N1CCCCC1.[Cl-] | 0%

test system: HuT78; assay: Phototoxicity against human HUT78 cells assessed as reduction in cell viability preincubated for 1 hr in dark at 5 x 10^-8M before exposure to 0.5 to 2 J/cm2 irradiation after 48 hrs by MTT assay; assay type: functional, cell-based; conditions: not given; procedure, shortened: as §4

SMILES | Activity
S=C(c1ccc(C2=c3cc4c5c(c3[Se]c3c2cc2c6c3CCCN6CCC2)CCC[N+]=5CCC4)s1)N1CCCCC1.[Cl-] | Active

test system: HuT78; conditions: human, hut78, 0.5 h, 0.075 µM; remark: another data set of the same source

SMILES | Flu intensity
S=C(c1ccc(C2=c3cc4c5c(c3[Se]c3c2cc2c6c3CCCN6CCC2)CCC[N+]=5CCC4)s1)N1CCCCC1.[Cl-] | 66000 a.u.

test system: not listed separately; assay: as §1, with “CD8” for “CD4”; assay type: cell-based; conditions: read-out: Survival; procedure, shortened: as §2

SMILES | viability at 18 h, 0.075 µM
S=C(c1ccc(C2=c3cc4c5c(c3[Se]c3c2cc2c6c3CCCN6CCC2)CCC[N+]=5CCC4)s1)N1CCCCC1.[Cl-] | 11.3%
